# Reference: ChEMBL document CHEMBL1152964, “Bicyclic cyanothiazolidines as novel dipeptidyl peptidase 4 inhibitors” (Bioorg Med Chem Lett, 2009)
# Tests used:
# Prolyl endopeptidase FAP = biological target: T1, Prolyl endopeptidase FAP (Homo sapiens, UniProt Q12884); assay: Inhibition of human recombinant FAP expressed in Sf9 cells by fluorescence assay
# T1 sequence (Q12884 whole entry): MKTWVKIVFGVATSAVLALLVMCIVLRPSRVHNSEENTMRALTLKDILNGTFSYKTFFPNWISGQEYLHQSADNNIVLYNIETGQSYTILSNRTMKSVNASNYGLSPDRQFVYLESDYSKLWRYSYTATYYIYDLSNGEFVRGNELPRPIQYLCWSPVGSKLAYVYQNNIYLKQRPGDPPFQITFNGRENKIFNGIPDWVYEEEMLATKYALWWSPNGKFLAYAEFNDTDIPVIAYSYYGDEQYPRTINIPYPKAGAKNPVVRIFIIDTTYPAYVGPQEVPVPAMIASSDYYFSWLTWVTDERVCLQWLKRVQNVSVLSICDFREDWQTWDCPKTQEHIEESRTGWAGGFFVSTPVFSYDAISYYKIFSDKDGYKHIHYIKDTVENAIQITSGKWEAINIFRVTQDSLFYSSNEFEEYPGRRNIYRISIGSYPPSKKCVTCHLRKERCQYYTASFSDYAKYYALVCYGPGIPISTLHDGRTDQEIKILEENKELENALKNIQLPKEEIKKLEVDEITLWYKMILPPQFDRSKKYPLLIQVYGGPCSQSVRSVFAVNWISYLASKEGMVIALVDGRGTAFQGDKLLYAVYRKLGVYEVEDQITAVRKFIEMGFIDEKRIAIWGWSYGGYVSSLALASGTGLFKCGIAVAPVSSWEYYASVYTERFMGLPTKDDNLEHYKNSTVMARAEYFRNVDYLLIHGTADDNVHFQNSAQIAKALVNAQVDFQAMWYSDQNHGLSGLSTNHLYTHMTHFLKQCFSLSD
# Summary of the method: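 Recombinant human FAP, His-tagged, expressed in infected insect cells grown 48 h and purified by His-tag column. Enzyme preincubated with inhibitor (0.5 nM to 50 µM; dissolved in DMSO or 50 mM glycine pH 3.0) 10 min at 27 °C in 25 mM Tris pH 8. Ala-Pro AMC substrate was then added and AMC release read at ex 360/em 460 nm. IC50 was fitted by nonlinear regression.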
# Dipeptidyl peptidase 4 = Dipeptidyl peptidase 4 (Homo sapiens, UniProt P27487); assay: Inhibition of human recombinant DPP4 by fluorescence assay
# Chain of Dipeptidyl peptidase 4 (P27487 whole entry): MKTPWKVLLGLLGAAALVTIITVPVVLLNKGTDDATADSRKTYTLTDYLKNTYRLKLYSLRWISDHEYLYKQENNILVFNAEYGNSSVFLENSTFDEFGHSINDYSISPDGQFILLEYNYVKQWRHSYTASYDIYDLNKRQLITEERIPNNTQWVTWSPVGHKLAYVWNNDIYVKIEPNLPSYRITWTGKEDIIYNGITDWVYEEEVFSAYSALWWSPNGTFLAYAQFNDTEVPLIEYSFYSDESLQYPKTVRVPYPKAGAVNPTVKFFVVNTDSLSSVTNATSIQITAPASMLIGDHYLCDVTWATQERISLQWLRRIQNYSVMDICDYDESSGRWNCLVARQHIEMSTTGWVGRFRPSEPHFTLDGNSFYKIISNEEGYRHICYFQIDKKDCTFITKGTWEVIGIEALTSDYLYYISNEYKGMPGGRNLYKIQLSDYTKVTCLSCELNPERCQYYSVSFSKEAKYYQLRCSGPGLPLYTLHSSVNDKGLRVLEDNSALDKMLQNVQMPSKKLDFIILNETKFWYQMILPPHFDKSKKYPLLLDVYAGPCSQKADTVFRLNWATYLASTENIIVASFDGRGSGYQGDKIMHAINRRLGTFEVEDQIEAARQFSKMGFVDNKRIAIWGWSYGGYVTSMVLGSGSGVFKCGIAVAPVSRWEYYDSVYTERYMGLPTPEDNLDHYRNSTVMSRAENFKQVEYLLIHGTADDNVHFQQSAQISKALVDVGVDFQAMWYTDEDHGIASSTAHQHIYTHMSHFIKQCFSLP
SMILES,IC50 (Prolyl endopeptidase FAP),IC50 (Dipeptidyl peptidase 4)
N#C[C@@H]1CS[C@H]2C[C@](N)(Cc3ccccc3)C(=O)N12,> 10 µM,–
N#C[C@@H]1CS[C@H]2C[C@](N)(CC3CCCCC3)C(=O)N12,> 10 µM,–
N#C[C@@H]1CS[C@H]2C[C@@H](NCCc3ccccc3)C(=O)N12,–,> 16 µM
N#C[C@@H]1CS[C@H]2C[C@](N)(c3ccccc3)C(=O)N12,> 10 µM,–
N#C[C@@H]1CS[C@H]2C[C@](N)(C3CCCC3)C(=O)N12,> 10 µM,–
CC(C)C[C@@]1(N)C[C@@H]2SC[C@@H](C#N)N2C1=O,> 10 µM,–
CC[C@@]1(N)C[C@@H]2SC[C@@H](C#N)N2C1=O,> 10 µM,–
N#C[C@@H]1CS[C@H]2C[C@](N)(C3CCCCC3)C(=O)N12,> 10 µM,–
N#C[C@@H]1CS[C@H]2C[C@](N)(CCc3ccccc3)C(=O)N12,> 10 µM,–
CC[C@H](C)[C@@]1(N)C[C@@H]2SC[C@@H](C#N)N2C1=O,> 10 µM,–
CC(C)[C@@]1(N)C[C@@H]2SC[C@@H](C#N)N2C1=O,> 10 µM,–
N#C[C@@H]1CS[C@H]2CC[C@H](N)C(=O)N12,–,> 1.6 µM
N#C[C@@H]1CS[C@H]2C[C@@H](NC3CCCC3)C(=O)N12,–,> 16 µM
N#C[C@@H]1CS[C@H]2C[C@](N)(c3ccc(F)cc3)C(=O)N12,> 10 µM,–
N#C[C@@H]1CS[C@H]2CC[C@@H](N)C(=O)N12,–,> 1.6 µM
